Assay results from different studies.
Compare with care: the assays were run in different laboratories. ≈ marks a conversion by molar mass, not a printed value.

The MBC of `O=C1NC(=S)S/C1=C\c1c2ccccc2c(-c2ccc(N(c3ccccc3)c3ccccc3)cc2)c2ccccc12` is reported as > 1000 mg/L (Bacillus cereus; microbial killing, broth dilution; ATCC10876).
With `COc1cc(-c2cc(=O)c3c(O)cc(O)cc3o2)ccc1O` the inhibition was 100% (Helicobacter pylori; microbial growth, broth dilution; 62.5 µg/mL).
`O=C(O)CN1C(=O)/C(=C/c2ccc(-c3ccc(N(c4ccccc4)c4ccccc4)cc3)cc2)SC1=S` has an MBC of 31.3 mg/L (≈ 59.9 µM) (Bacillus cereus; microbial killing, broth dilution; ATCC10876).
For `O=c1cc(-c2ccc(O)c(O)c2)oc2cc(O)cc(O)c12`, the inhibition was 100% (Helicobacter pylori; microbial growth, broth dilution; 31.25 µg/mL).
With `CC1(C)S[C@@H]2[C@H](NC(=O)[C@H](N)c3ccccc3)C(=O)N2[C@H]1C(=O)O` the inhibition was 100% (Salmonella enterica; microbial growth, agar dilution; ATCC13311 TYPHIMURIUM; 26.93 µM).
For `[H]/N=C(/N)N[C@H]1[C@H](O)[C@@H](O)[C@H](O[C@@H]2O[C@@H](C)[C@](O)(C=O)[C@H]2O[C@@H]2O[C@@H](CO)[C@H](O)[C@@H](O)[C@@H]2NC)[C@@H](N/C(N)=N\[H])[C@@H]1O`, the MIC was 8 mg/L (≈ 13.8 µM) (Salmonella enterica; microbial growth; 20 h, pH 7.2).
`O=C(O)CN1C(=O)/C(=C/c2c3ccccc3c(-c3ccc(N(c4ccccc4)c4ccccc4)cc3)c3ccccc23)SC1=S` has an MIC of > 1000 mg/L (Bacillus cereus; microbial growth, broth dilution; ATCC10876).
`O=C(O)c1cn(C2CC2)c2cc(N3CCNCC3)c(F)cc2c1=O` has an MIC of 0.0156 mg/L (≈ 0.0471 µM) (Salmonella enterica; microbial growth; ENTERITIDIS; 20 h, pH 7).
The MBC of `O=C(O)CN1C(=O)/C(=C/c2ccc(-c3ccc(N(c4ccccc4)c4ccccc4)cc3)c3ccccc23)NC1=S` is reported as > 1000 mg/L (Bacillus cereus; microbial killing, broth dilution; ATCC10876).
For `Cc1cc(NS(=O)(=O)c2ccc(N)cc2)no1`, the MIC was 64 mg/L (≈ 253 µM) (Salmonella enterica; microbial growth; ENTERITIDIS; 20 h, pH 7).
The MIC of `O=C1NC(=S)N/C1=C\c1ccc(-c2ccc(N(c3ccccc3)c3ccccc3)cc2)cc1` is reported as > 1000 mg/L (Bacillus cereus; microbial growth, broth dilution; ATCC10876).
The MIC90 of `COc1c(N2C[C@@H]3CCCN[C@@H]3C2)c(F)cc2c(=O)c(C(=O)O)cn(C3CC3)c12` is reported as 0.49 mg/L (≈ 1.22 µM) (Salmonella enterica; microbial growth; ATCC13311 TYPHIMURIUM).
With `C=C[C@@]1(C)C=C2CC[C@@H]3[C@](C)(CCC[C@@]3(C)C(=O)O)[C@H]2CC1` the inhibition was 86.3% (Helicobacter pylori; microbial growth, broth dilution; 15.63 µg/mL).
`O=C(O)CN1C(=O)/C(=C/c2ccc(-c3ccc(N(c4ccccc4)c4ccccc4)cc3)c3ccccc23)SC1=S` gave an MBC of > 1000 mg/L (Bacillus cereus; microbial killing, broth dilution; ATCC10876).
With `CCn1cc(C(=O)O)c(=O)c2ccc(C)nc21` the MIC was 2 mg/L (≈ 8.61 µM) (Salmonella enterica; microbial growth; 20 h, pH 7).
`O=C1NC(=S)N/C1=C\c1c2ccccc2c(-c2ccc(N(c3ccccc3)c3ccccc3)cc2)c2ccccc12` has an MBC of > 1000 mg/L (Bacillus cereus; microbial killing, broth dilution; ATCC10876).
With `O=C(N[C@H](CO)[C@H](O)c1ccc([N+](=O)[O-])cc1)C(Cl)Cl` the MIC was 2 mg/L (≈ 6.19 µM) (Salmonella enterica; microbial growth; 20 h, pH 5.5).
`C[C@@H](O)[C@H]1C(=O)N2C(C(=O)O)=C(S[C@@H]3CN[C@H](C(=O)N(C)C)C3)[C@H](C)[C@H]12` has an MIC of ≤ 0.5 mg/L (Salmonella enterica; microbial growth, broth dilution; clinical isolate).
For `CO/N=C(\C(=O)N[C@@H]1C(=O)N2C(C(=O)O)=C(CSc3nc(=O)c(=O)[nH]n3C)CS[C@H]12)c1csc(N)n1`, the MIC was 0.0625 mg/L (≈ 0.113 µM) (Salmonella enterica; microbial growth; ENTERITIDIS; 20 h, pH 7).
With `CC[C@H]1OC(=O)[C@H](C)[C@@H](O[C@H]2C[C@@](C)(OC)[C@@H](O)[C@H](C)O2)[C@H](C)[C@@H](O[C@@H]2O[C@H](C)C[C@H](N(C)C)[C@H]2O)[C@](C)(OC)C[C@@H](C)C(=O)[C@H](C)[C@@H](O)[C@]1(C)O` the inhibition was 100% (Helicobacter pylori; microbial growth, broth dilution; 62.5 µg/mL).
`O=C(N[C@H](CO)[C@H](O)c1ccc([N+](=O)[O-])cc1)C(Cl)Cl` has an MIC90 of 0.98 mg/L (≈ 3.03 µM) (Salmonella enterica; microbial growth; ATCC13311 TYPHIMURIUM).
The MIC of `CN(C)[C@@H]1C(O)=C(C(N)=O)C(=O)[C@@]2(O)C(O)=C3C(=O)c4c(O)cccc4[C@@](C)(O)[C@H]3C[C@@H]12` is reported as 1 mg/L (≈ 2.25 µM) (Salmonella enterica; microbial growth; F98, TYPHIMURIUM; 20 h, pH 7).
With `COC(=O)c1ccc(O)cc1` the inhibition was 100% (Helicobacter pylori; microbial growth, broth dilution; 15.63 µg/mL).
The MIC of `COc1cc(Cc2cnc(N)nc2N)cc(OC)c1OC` is reported as 0.25 mg/L (≈ 0.861 µM) (Salmonella enterica; microbial growth; F98, TYPHIMURIUM; 20 h, pH 7.2).
`O=c1cc(-c2ccc(O)cc2)oc2cc(O)cc(O)c12` gave an inhibition of 82.6% (Helicobacter pylori; microbial growth, broth dilution; 0.98 µg/mL).
